The results in this text go back to ChEMBL document CHEMBL1932940, “Xanthohumol induces apoptosis in human malignant glioblastoma cells by increasing reactive oxygen species and activating MAPK pathways” (J Nat Prod, 2011).

Active and inactive are the calls of the source. The calls are words filed in the database; no cut-off is given here.

Data set [1] relates to T98G. Put plainly: Induction of apoptosis in human T98G cells at 1 to 50 uM after 48 hrs by propidium iodide staining based flow cytometric analysis. The format is functional, cell-based. A digest of the protocol: (§1)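 Cells treated 1−50 μM for 24 or 48 h, washed in PBS, resuspended in 0.1% sodium citrate, 0.1% Triton X-100, 50 μg/mL propidium iodide, 30 min at 4 °C in dark. Nuclei analyzed by flow cytometry, DNA on log scale, debris gated out; percent hypodiploid (sub-G1) nuclei reported. Three experiments in triplicate.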
On the technique in general: In flow cytometry, cells or beads pass a laser one at a time.

The test system of data set [2] is T98G. Put plainly: Induction of cell cycle arrest in human T98G cells assessed as accumulation at S phase at 1 to 20 uM after 48 hrs by flow cytometric analysis. The format is functional, cell-based. In short, it runs like this:
(§2)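 2 × 10^5 cells per dish exposed 48 h (1−20 μM per legend); harvested, fixed in cold 70% ethanol at −20 °C, stained with propidium iodide plus RNase A (100 U/mL) 30 min at room temperature; percentage in G1, S, G2/M by flow cytometry. Three experiments in triplicate.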

Data set [3] concerns U-87 MG. Put plainly: Induction of cell cycle arrest in human U87MG cells assessed as accumulation at G0/G1 phase at 1 to 20 uM after 48 hrs by flow cytometric analysis. The format is functional, cell-based. Particulars: U-87MG ATCC. A digest of the protocol: as §2
Data set [4] has as its system T98G. Put plainly: Induction of cell cycle arrest in human T98G cells assessed as accumulation at G2/M phase at 1 to 20 uM after 48 hrs by flow cytometric analysis. The format is functional, cell-based. A digest of the protocol: as §2
Data set [5] deals with U-87 MG. Put plainly: Induction of apoptosis in human U87MG cells at 1 to 50 uM after 48 hrs by propidium iodide staining based flow cytometric analysis. The format is functional, cell-based. Particulars: U-87MG ATCC. In short, it runs like this: as §1
The test system of data set [6] is U-87 MG. Put plainly: Induction of cell cycle arrest in human U87MG cells assessed as accumulation at S phase at 1 to 20 uM after 48 hrs by flow cytometric analysis. The following applies: U-87MG ATCC. The format is functional, cell-based. In short, it runs like this:
as §2

The test system of data set [7] is T98G. Put plainly: Anticancer activity against human T98G cells assessed as decrease in cell viability at 50 uM after 48 hrs by MTT assay. Type of data set: functional. In short, it runs like this: (§3)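 Cells (T98G, U87-MG, NHA; 3 × 10^4 per well) plated, next day exposed to serial dilutions (1−50 μM) for 48 h at 37 °C, 5% CO2. MTT (5 mg/mL) added for 3 h; crystals solubilized in 50% DMF/20% SDS pH 4.5; OD at 620 nm. Viability = % of DMSO (0.1% final) controls. Means ± SEM, three experiments in triplicate.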
Background: Tetrazolium dyes change colour on reduction, which living cells bring about.

In data set [8] the test system is T98G. Put plainly: Induction of cell cycle arrest in human T98G cells assessed as accumulation at G0/G1 phase at 1 to 20 uM after 48 hrs by flow cytometric analysis. Type of data set: functional, cell-based. In short, it runs like this: as §2
Data set [9] in a line: Cytotoxicity against normal human astrocytes assessed as decrease in cell viability after 48 hrs by MTT assay. The format is cell-based. Particulars: astrocyte. In short, it runs like this:
as §3

The test system of data set [10] is U-87 MG. Put plainly: Induction of cell cycle arrest in human U87MG cells assessed as accumulation at G2/M phase at 1 to 20 uM after 48 hrs by flow cytometric analysis. The format is functional, cell-based. Particulars: U-87MG ATCC. A digest of the protocol: as §2
Another data set has as its system U-87MG ATCC. Put plainly: Anticancer activity against human U87MG cells assessed as decrease in cell viability at 50 uM after 48 hrs by MTT assay. Type of data set: functional, cell-based. In short, it runs like this: as §3

As for `CC(C)=CCC1C(=O)C(C(=O)CC(C)C)=C(O)C(O)(CC=C(C)C)C1=O` (stereo unspecified) [HUMULONE], the result with T98G [1], in the data set with T98G [2], in the data set with U-87 MG [3], in the data set with T98G [4], in the data set on U-87 MG [5] and in the data set with U-87 MG [6] was inactive. Further, the result in the data set with T98G [7], in the data set on T98G [8], in the data set on U-87 MG [10] and in the data set with U-87MG ATCC was inactive. In [9], the Activity entry is “Non-toxic”.
